Data on one compound can be found in ChEMBL document CHEMBL1122125, “Synthesis and in vivo antitumor activity of potential 5-fluorouracil prodrugs” (1982).

For orientation: ILS means the gain in survival time of treated over control animals, in per cent.

What all share (format): functional
In test [1] the test system is Mus musculus. Description: Antitumor activity was determined for average 7-day weight change against P-388 leukemia in mice at a dose of 680 mg/kg. The method in brief:
(§1)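 Male B6D2F1J mice given 10⁶ P-388 cells ip on day 0, then treated ip once daily on days 1-4 (qd × 4), 5 mice per dose group. Compounds dosed in sterile saline, except one lipophilic thioether given in 10% Tween 80. Mice weighed on days 1 and 7; mean weight per mouse on day 1 and 7-day weight change reported in g and as percent.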

Test [2] relates to Mus musculus. Description: Antitumor activity was determined for average weight on day 1 against P-388 leukemia in mice at a dose of 680 mg/kg. The method in brief: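 Male B6D2F1J mice, groups of 5, inoculated ip with 10⁶ P-388 cells on day 0. Drug given ip on days 1-4 (qd × 4) in sterile saline, or in 10% Tween 80 for the poorly water-soluble thioether. Average weight per mouse recorded on day 1, with reweighing on day 7 for percent weight change. Untreated control groups had 10-17 animals per experiment.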

Test [3] relates to Mus musculus. The test is described as follows: Percent increase in life span against P-388 leukemia in mice was determined at a dose of 340 mg/kg. As to conditions: P388. The method in brief:
(§2)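 Male B6D2F1J mice, 5 per dose group, received 10⁶ P-388 cells ip on day 0. Dosing was ip qd × 4 on days 1-4 in sterile saline, or 10% Tween 80 for the butyl thioether. Median survival times of treated (T) and untreated control (C, 10-17 mice) groups were compared: %ILS = [(T/C) − 1]100. Weights taken on days 1 and 7.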

The test system of test [4] is Mus musculus. The test is described as follows: Percent increase in life span against P-388 leukemia in mice was determined at a dose of 600 mg/kg. As to conditions: P388. The method in brief: as §2
The test system of test [5] is Mus musculus. Description: Percent increase in life span against P-388 leukemia in mice was determined at a dose of 85 mg/kg. As to conditions: P388. The method in brief: as §2
For test [6], the system named is Mus musculus. The test is described as follows: Antitumor activity was determined for average 7-day weight change against P-388 leukemia in mice at a dose of 170 mg/kg. The method in brief: as §1
Test [7] deals with Mus musculus. Description: Percent increase in life span against P-388 leukemia in mice was determined at a dose of 300 mg/kg. As to conditions: P388. The method in brief: as §2
Test [8] relates to Mus musculus. The test is described as follows: Antitumor activity was determined for survival range of mice against P-388 leukemia in mice at a dose of 150 mg/kg. The method in brief: (§3)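 Male B6D2F1J mice implanted ip with 10⁶ P-388 cells on day 0; test agents given ip on days 1–4 (qd × 4) in sterile saline, or in 10% Tween 80 for the lipophilic thioether. Groups of 5 treated mice, with 10–17 untreated controls per experiment. Mice weighed on days 1 and 7 to give the 7-day weight change in g and %. Survival recorded in days as median and range.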

The subject of test [9] is Mus musculus. The test is described as follows: Antitumor activity was determined for survival range of mice against P-388 leukemia in mice at a dose of 170 mg/kg. The method in brief:
as §3

In test [10] the test system is Mus musculus. The test is described as follows: Antitumor activity was determined for median survival of mice against P-388 leukemia in mice at a dose of 340 mg/kg. The method in brief:
as §3

In test [11] the test system is Mus musculus. The test is described as follows: Antitumor activity was determined for 7-day average percent weight change against P-388 leukemia in mice at a dose of 75 mg/kg. The method in brief: as §1
In the next test the test system is L1210. Description: Evaluated for cytotoxicity against L1210 mouse leukemia cells. As to conditions: read-out: ID50 (the source's name). The method in brief:
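L1210 murine leukemia cells in Eagle's minimal essential medium with 15% fetal calf serum, streptomycin (100 μg/mL), penicillin (100 units/mL) and 0.05 mM 2-mercaptoethanol. Cells counted by Coulter counter after 48 h exposure. ID50 is the 50% growth-inhibitory dose. Triplicate assays, standard deviation ±10%.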

On to `CC[C@H]1OC(n2cc(F)c(=O)[nH]c2=O)[C@H](O)[C@@H]1O` (some centres not stated), for which the Average weight with Mus musculus [1] is recorded as -1.4 g mouse-1; in the test on Mus musculus [2], 25.8 g mouse-1; with Mus musculus [6] it was 1.6 g mouse-1. Also, the ILS at 340 mg/kg in the test on Mus musculus [3] was 45%. This compound also registered an increase in lifespan (ILS) at 600 mg/kg in the test on Mus musculus [4] of 63%. The ILS at 85 mg/kg with Mus musculus [5] turned out to be 18%. For the same compound, in the test with Mus musculus [7], the ILS at 300 mg/kg worked out at 54%. Also, the Survival range was found to be 15 in the test on Mus musculus [8] and 13 with Mus musculus [9]. In the test on Mus musculus [10], this compound had a Survival median of 16. Besides, the Weight change with Mus musculus [11] is recorded as 9%. Further, the IC50 in the test on L1210 came to 19 µM.
